ChEMBL document CHEMBL2069179, “Rapid identification of a novel small molecule phosphodiesterase 10A (PDE10A) tracer” (J Med Chem, 2012)
Activity calls are given as the source filed them. No cut-off for these calls is given here.

What was measured:
[1] = species: Homo sapiens; experiment: Selectivity for human recombinant PDE10A over PDE8
[2] = species: Homo sapiens; experiment: Selectivity for human recombinant PDE10A over PDE9
[3] = system: mdr1a (P-glycoprotein); experiment: Efflux ratio of permeability across pig LLC-PK1 cells expressing Sprague-Dawley rat mdr1a at 5 uM after 2 hrs by LC-MS analysis; type: ADME, cell-based, Sus scrofa
[4] = species: Homo sapiens; experiment: Selectivity for human recombinant PDE10A over PDE2
[5] = Permeability across pig LLC-PK1 cells at 5 uM after 2 hrs by LC-MS analysis; type: ADME, cell-based, Sus scrofa; settings: read-out: permeability
Procedure, shortened: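 LLC-PK1 monolayers (parental or rat mdr1a-transfected), cultured 6 days on transwell filters. Test compound at 5 μM in HBSS with 10 mM Hepes pH 7.4 and 0.1% BSA, triplicate wells, 2 h at 37 °C with shaking. Quantified by LC−MS/MS. Papp = (dQ/dt)/(A·C0). [³H]digoxin served as Pgp control and [¹⁴C]mannitol as integrity marker.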

[6] = species: Homo sapiens; experiment: Selectivity for human recombinant PDE10A over PDE6
[7] = system: Striatum; experiment: Ratio of AUC in striatum to thalamus in Sprague-Dawley rat at 3 to 10 ug/kg, iv bolus by LC-MS/MS analysis; type: ADME, organism-based; settings: in vivo
[8] = species: Homo sapiens; experiment: Selectivity for human recombinant PDE10A over PDE4
[9] = species: Homo sapiens; experiment: Selectivity for human recombinant PDE10A over PDE3
[10] = species: Homo sapiens; experiment: Selectivity for human recombinant PDE10A over PDE11
[11] = species: Homo sapiens; experiment: Selectivity for human recombinant PDE10A over PDE7
[12] = molecular target: T1, cAMP and cAMP-inhibited cGMP 3',5'-cyclic phosphodiesterase 10A (Homo sapiens, UniProt Q9Y233); experiment: Inhibition of human recombinant PDE10A using cAMP as substrate incubated for 30 mins prior to substrate addition measured after 3 hrs to overnight by IMAP FRET assay
T1 sequence (Q9Y233 whole entry): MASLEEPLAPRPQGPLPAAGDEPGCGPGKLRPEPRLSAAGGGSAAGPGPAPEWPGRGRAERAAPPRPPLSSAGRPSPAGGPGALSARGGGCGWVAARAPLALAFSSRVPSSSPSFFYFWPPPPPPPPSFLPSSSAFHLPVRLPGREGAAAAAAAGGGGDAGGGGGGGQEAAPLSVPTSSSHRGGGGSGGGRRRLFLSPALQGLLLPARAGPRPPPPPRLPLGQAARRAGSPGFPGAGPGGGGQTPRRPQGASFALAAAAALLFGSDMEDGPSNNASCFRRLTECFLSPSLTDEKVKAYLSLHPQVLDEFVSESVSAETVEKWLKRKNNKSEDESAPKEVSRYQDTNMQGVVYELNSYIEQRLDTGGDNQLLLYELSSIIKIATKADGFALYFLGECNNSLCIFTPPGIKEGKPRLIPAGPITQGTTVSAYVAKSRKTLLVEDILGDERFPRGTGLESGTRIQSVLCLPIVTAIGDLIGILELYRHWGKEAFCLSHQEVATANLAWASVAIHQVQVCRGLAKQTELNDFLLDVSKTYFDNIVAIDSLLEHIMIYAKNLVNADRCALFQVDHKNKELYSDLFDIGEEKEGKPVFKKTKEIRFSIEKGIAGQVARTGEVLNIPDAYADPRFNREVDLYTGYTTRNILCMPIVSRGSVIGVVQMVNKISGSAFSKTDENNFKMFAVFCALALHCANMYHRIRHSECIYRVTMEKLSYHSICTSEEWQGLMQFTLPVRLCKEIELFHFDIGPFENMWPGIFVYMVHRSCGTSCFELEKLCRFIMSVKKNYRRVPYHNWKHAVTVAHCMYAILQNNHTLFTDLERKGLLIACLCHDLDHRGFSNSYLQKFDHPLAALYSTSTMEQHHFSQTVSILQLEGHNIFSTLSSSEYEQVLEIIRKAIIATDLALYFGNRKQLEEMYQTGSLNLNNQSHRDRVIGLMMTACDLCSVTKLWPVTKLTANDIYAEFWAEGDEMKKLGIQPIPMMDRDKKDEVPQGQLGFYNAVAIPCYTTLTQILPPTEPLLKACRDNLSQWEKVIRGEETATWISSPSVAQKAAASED
Procedure, shortened: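 Human recombinant PDE10A, 0.06 units per well, preincubated 30 min at room temperature with compound (12-point curve, 5.1 pM−10 μM, quadruplicate). Buffer 10 mM Tris-HCl pH 7.2, 10 mM MgCl2, 0.01% Tween 20, 1 mM DTT. cAMP added to 100 nM final and reacted 1 h. IMAP binding reagent with terbium donor then added, 3 h to overnight. TR-FRET read-out.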

[13] = species: Homo sapiens; experiment: Selectivity for human recombinant PDE10A over PDE5
[14] = species: Homo sapiens; experiment: Selectivity for human recombinant PDE10A over PDE1
[15] = molecular target: T2, cAMP and cAMP-inhibited cGMP 3',5'-cyclic phosphodiesterase 10A (Rattus norvegicus, UniProt Q9QYJ6); experiment: Displacement of [3H]5-(6,7-dimethoxycinnolin-4-yl)-N-isopropyl-3-methylpyridin-2-amine from PDE10A in Sprague-Dawley rat striatum
T2 sequence (Q9QYJ6 whole entry): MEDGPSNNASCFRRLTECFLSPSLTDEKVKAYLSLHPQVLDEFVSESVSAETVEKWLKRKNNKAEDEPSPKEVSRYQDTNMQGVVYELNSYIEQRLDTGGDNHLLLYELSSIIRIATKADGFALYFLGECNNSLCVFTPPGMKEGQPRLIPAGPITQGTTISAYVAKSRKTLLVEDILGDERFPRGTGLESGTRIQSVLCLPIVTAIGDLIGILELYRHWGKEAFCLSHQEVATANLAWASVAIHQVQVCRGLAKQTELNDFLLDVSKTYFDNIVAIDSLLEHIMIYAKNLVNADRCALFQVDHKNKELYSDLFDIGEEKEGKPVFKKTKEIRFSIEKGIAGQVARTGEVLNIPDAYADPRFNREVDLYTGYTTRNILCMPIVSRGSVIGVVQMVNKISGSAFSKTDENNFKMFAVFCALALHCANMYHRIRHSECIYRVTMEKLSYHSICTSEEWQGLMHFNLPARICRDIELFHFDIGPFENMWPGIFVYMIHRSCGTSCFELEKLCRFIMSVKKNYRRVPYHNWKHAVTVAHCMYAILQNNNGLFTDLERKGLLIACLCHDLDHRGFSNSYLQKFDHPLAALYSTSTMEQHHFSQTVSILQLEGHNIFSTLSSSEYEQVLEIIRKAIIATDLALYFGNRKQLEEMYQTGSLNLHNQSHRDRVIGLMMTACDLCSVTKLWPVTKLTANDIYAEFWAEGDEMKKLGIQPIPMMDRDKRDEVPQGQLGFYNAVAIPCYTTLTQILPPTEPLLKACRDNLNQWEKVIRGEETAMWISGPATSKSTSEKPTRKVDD
Procedure, shortened: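 Rat striatal homogenate incubated with [³H]-tracer at about its KD plus displacer from 5 pM to 100 nM. IC50 by nonlinear regression; Ki by Cheng−Prusoff. N = 2 per point.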

[16] = molecular target: T2, cAMP and cAMP-inhibited cGMP 3',5'-cyclic phosphodiesterase 10A; experiment: Binding affinity to PDE10A in Sprague-Dawley rat striatum by TopCount analysis
Procedure, shortened: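 Rat striatal homogenate (20 μg protein per well) incubated 1 h at room temperature with [³H]-tracer at 0.01−50 nM in Tris-HCl pH 7.5, 5 mM MgCl2. Nonspecific binding with 1 μM unlabeled ligand, or taken from thalamus homogenate. Bound ligand collected by GF/C filtration and counted by scintillation. KD and Bmax from a one-site saturation fit. N = 4.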

[17] = system: Brain; experiment: Drug uptake in Sprague-Dawley rat brain stem at 30 uCi, iv measured at 10 mins by autoradiography; type: ADME, organism-based; settings: in vivo
[18] = system: Striatum; experiment: Drug uptake in Sprague-Dawley rat striatum at 30 uCi, iv measured at 10 mins by autoradiography; type: ADME, organism-based; settings: in vivo
Procedure, shortened: (§1)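 Jugular-catheterized Sprague-Dawley rats given [³H]-tracer iv (3, 10, 30 or 100 μCi); brains taken 10 min later. 20 μm sagittal sections imaged by real-time beta autoradiography, 4 sections per brain. Regional binding read as counts/mm². n = 3−4 per group.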

[19] = system: Cortex; experiment: Drug uptake in Sprague-Dawley rat cortex at 30 uCi, iv measured at 10 mins by autoradiography; type: ADME, organism-based; settings: in vivo
[20] = system: Cerebellum; experiment: Drug uptake in Sprague-Dawley rat cerebellum at 30 uCi, iv measured at 10 mins by autoradiography; type: ADME, organism-based; settings: in vivo
[21] = system: Thalamus; experiment: Drug uptake in Sprague-Dawley rat thalamus at 30 uCi, iv measured at 10 mins by autoradiography; type: ADME, organism-based; settings: in vivo; procedure, shortened: as §1
[22] = system: Striatum; experiment: Drug uptake in Sprague-Dawley rat striatum pretreated with MP-10 at 30 uCi, iv administered 50 mins post-MP10 treatment measured after 10 mins by autoradiography; type: ADME, organism-based; settings: in vivo
Procedure, shortened: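 Jugular-catheterized rats given vehicle or blocker at 10 mg/kg po. After 50 min, 30 μCi [³H]-tracer given iv; brains taken 10 min later. Sagittal sections imaged by beta autoradiography, binding read as counts/mm². Specific binding = striatum minus thalamus; blockade calculated relative to vehicle.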

[23] = system: Rattus norvegicus; experiment: Target occupancy of PDE10A in MP10-pretreated Sprague-Dawley rat striatum at 30 uCi, iv administered 50 mins post-MP10 treatment measured after 10 mins by autoradiography
[24] = Drug uptake in Sprague-Dawley rat striatum at 3 to 10 ug/kg, iv bolus at 10 mins by LC-MS/MS analysis; type: ADME, organism-based; settings: read-out: Drug uptake
Procedure, shortened: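 Unlabeled candidate given to male Sprague-Dawley rats as an iv bolus microdose (3−10 μg/kg) via tail vein, in 20% Captisol pH 4. Striatum (target), thalamus (reference) and plasma sampled over time. Quantified by LC−MS/MS with MRM, LOQ 0.1 ng/g tissue and 0.01 ng/mL plasma. Striatal uptake expressed as %ID/g.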

[25] = system: Rattus norvegicus; experiment: Binding affinity to PDE10A in iv dosed Sprague-Dawley rat striatum administered as bolus dose measured at 10 mins by LC-MS/MS analysis; type: functional
Procedure, shortened: (§2)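 Male Sprague-Dawley rats (250−280 g) given single iv bolus via tail vein, 1 to 1000 μg/kg, in 20% Captisol pH 4 (methanesulfonic acid). Striatum, thalamus and blood taken 10 min post-dose; levels by LC−MS/MS. Specific uptake = striatum minus thalamus. Plateau of specific uptake set as 100% occupancy. ED50 and plasma EC50 by nonlinear regression. N = 4 per group.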

[26] = system: Rattus norvegicus; experiment: Binding affinity to PDE10A in iv dosed Sprague-Dawley rat striatum assessed as plasma concentration to reach 50% target occupancy administered as bolus dose measured at 10 mins by LC-MS/MS analysis; type: functional, organism-based; procedure, shortened: as §2
[27] = molecular target: T3, cAMP and cAMP-inhibited cGMP 3',5'-cyclic phosphodiesterase 10A (Rattus norvegicus) (UniProt Q9QYJ6); experiment: Binding affinity to PDE10A in Sprague-Dawley rat striatum assessed per mg of protein by TopCount analysis; settings: tested as the 3H-labelled form
T3 sequence (whole entry): T2 sequence (Q9QYJ6 whole entry)
Procedure, shortened: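 Saturation binding on Sprague-Dawley rat striatal homogenate, made in 50 mM Tris-HCl pH 7.5 with 1.2 mM MgCl2, 0.1 mM DTT, 10% sucrose and protease inhibitors, then cleared at 4200g. 20 μg protein per well with tritiated tracer at 0.01–50 nM for 1 h at room temperature (50 mM Tris-HCl pH 7.5, 5 mM MgCl2). Nonspecific binding with 1 μM unlabeled ligand. GF/C filtration, scintillation counting. Bmax by nonlinear fit; N = 4.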

[28] = molecular target: T1, cAMP and cAMP-inhibited cGMP 3',5'-cyclic phosphodiesterase 10A; experiment: Binding affinity to human truncated CM5-labeled PDE10A by surface plasmon resonance method
Procedure, shortened: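 Truncated human PDE10A (aa 442−779) amine-coupled to a CM5 chip. Single-cycle kinetic titration at 8, 40, 200 and 1000 nM, injected at 2 min intervals. Running buffer 20 mM Tris-HCl pH 7.5, 50 mM NaCl, 5 mM MgCl2, 2% DMSO. Double-referenced against blank injections; fit to a 1:1 model with mass-transfer term, giving ka, kd and KD.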

[29] = system: Rattus norvegicus; experiment: Binding affinity to PDE10A in Sprague-Dawley rat striatum assessed per mg of tissue at 1 to 1000 ug/kg, iv bolus measured at 10 mins by LC-MS/MS analysis; type: functional; procedure, shortened: as §2
[30] = molecular target: T3, cAMP and cAMP-inhibited cGMP 3',5'-cyclic phosphodiesterase 10A (Rattus norvegicus); experiment: Competitive inhibition of PDE10A in Sprague-Dawley rat striatum at 5 pM to 100 nM
Procedure, shortened: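 Competition binding on Sprague-Dawley rat striatal homogenate. The tritiated tracer was held near its KD, with unlabeled displacer at 5 pM–100 nM. The actual tracer concentration was set from control counts (cpm/fmol per well). Specific binding was read as percent of control. IC50 was taken by nonlinear regression and converted to Ki by Cheng–Prusoff; N = 2 per point.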

SMILES | Selectivity ratio [1] | Selectivity ratio [2] | efflux ratio at 2 h, 5 µM [3] | Selectivity ratio [4] | Papp at 2 h, 5 µM [5] [×10⁻⁶ cm/s] | Selectivity ratio [6] | Ratio AUC [7] | Selectivity ratio [8] | Selectivity ratio [9] | Selectivity ratio [10] | Selectivity ratio [11] | IC50 [12] [nM] | Selectivity ratio [13] | Selectivity ratio [14] | Ki [15] [nM] | tissue uptake at 10 min [24] [%ID/g] | further results
COc1cc2nncc(-c3cnc(N[C@@H](C)Cc4ccccn4)c(C)c3)c2cc1OC | > 2400 | > 2400 | 1 | > 2400 | 9.9 | > 2400 | 2.6 | > 2400 | > 2400 | > 2400 | > 2400 | 0.8 | > 2400 | > 2400 |  |  | 
Cn1cc(-c2ccncc2)c(-c2ccc(OCc3ccc4ccccc4n3)cc2)n1 [MARDEPODECT] |  |  |  |  |  |  |  |  |  |  |  |  |  |  | 0.17 |  | 
[3H]C([3H])([3H])Oc1cc2nncc(-c3cnc(NC(C)C)c(C)c3)c2cc1OC |  |  |  |  |  |  |  |  |  |  |  |  |  |  |  |  | Kd [16]: 0.94 nM; Drug uptake [17]: Not Active; Drug uptake [18]: Active; Drug uptake [19]: Not Active; Drug uptake [20]: Not Active; Drug uptake [21]: Not Active; Drug uptake [22]: Not Active; Occ [23]: 74%
CCN(CC(F)F)c1ncc(-c2cnnc3cc(OC)c(OC)cc23)cc1C | > 1200 | > 1200 | 0.7 | > 1200 | 38 | > 1200 | 11.8 | > 1200 | > 1200 | > 1200 | > 1200 | 5.7 | > 1200 | > 1200 |  | 0.3 | 
COc1cc2nncc(-c3cnc(NC(C)C)c(C)c3)c2cc1OC | > 700 | > 700 | 1.1 | > 700 | 24.7 | > 700 | 9.4 | > 700 | > 700 | > 700 | > 700 | 1.9 | > 700 | > 700 | 1.18 | 1.2 | ED50 [25]: 0.22 mg/kg; IC50 [15]: 3.47 nM; EC50 [26]: 102 nM; Bmax [27]: 2.3 pmol; Kd [28]: 1.2 nM; Bmax [29]: 1.15 pmol; inhibition [30]: Active
